How the values were obtained:
Assay type in all cases: cell-based
[1] = target: Somatostatin receptor type 1 (Homo sapiens, UniProt P30872); test: In vitro inhibition of [125I][Leu8,D-Trp22,Tyr25] somatostatin 28 binding to human somatostatin receptor type 1 expressed in CHO-K1 cells; (n=7)
In short: (§1)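 Receptor autoradiography on sections of cell membrane pellets from CHO-K1 (sst1, sst5) or CCL39 (sst2–4) cells stably expressing the human subtype. Full displacement of [125I][Leu8,D-Trp22,Tyr25]somatostatin 28 by unlabeled peptide, 0.1–1000 nM, with somatostatin 28 run in parallel as control. IC50 derived by computer-assisted image analysis, quantified against cross-calibrated [125I] tissue standards.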

[2] = target: Somatostatin receptor type 3 (Homo sapiens, UniProt P32745); test: In vitro inhibition of [125I][Leu8,D-Trp22,Tyr25] somatostatin 28 binding to human somatostatin receptor type 3 expressed in CCL39 cells; (n=4); in short: as §1
[3] = target: Somatostatin receptor type 4 (Homo sapiens, UniProt P31391); test: In vitro inhibition of [125I][Leu8,D-Trp22,Tyr25] somatostatin 28 binding to human somatostatin receptor type 4 expressed in CCL39 cells; (n=6)
[4] = target: Somatostatin receptor type 5 (Homo sapiens, UniProt P35346); test: In vitro inhibition of [125I][Leu8,D-Trp22,Tyr25] somatostatin 28 binding to human somatostatin receptor type 5 expressed in CHO-K1 cells; (n=6)
Sequence of Somatostatin receptor type 5 (P35346 whole entry): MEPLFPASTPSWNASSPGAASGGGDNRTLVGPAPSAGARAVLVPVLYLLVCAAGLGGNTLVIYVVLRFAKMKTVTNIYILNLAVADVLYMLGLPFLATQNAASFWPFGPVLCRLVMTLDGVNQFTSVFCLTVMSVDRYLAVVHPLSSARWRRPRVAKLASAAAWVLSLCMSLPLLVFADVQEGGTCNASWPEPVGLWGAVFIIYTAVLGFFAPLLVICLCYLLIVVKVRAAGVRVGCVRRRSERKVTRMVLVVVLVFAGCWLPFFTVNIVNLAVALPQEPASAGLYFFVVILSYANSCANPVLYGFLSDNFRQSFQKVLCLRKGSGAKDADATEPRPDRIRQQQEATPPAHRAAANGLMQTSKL

Sequence of Somatostatin receptor type 3 (P32745 whole entry): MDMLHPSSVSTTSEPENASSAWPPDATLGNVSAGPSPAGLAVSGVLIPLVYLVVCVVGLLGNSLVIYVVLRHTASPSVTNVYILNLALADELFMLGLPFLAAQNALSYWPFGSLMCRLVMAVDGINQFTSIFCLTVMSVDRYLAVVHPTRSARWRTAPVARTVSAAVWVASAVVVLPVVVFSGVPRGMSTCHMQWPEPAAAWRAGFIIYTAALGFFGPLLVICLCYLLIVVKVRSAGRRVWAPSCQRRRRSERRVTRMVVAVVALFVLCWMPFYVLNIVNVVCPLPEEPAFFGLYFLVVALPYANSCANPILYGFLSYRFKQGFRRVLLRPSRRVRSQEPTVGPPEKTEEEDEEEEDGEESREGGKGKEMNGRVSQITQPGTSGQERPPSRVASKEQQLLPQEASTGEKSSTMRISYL
Sequence of Somatostatin receptor type 4 (P31391 whole entry): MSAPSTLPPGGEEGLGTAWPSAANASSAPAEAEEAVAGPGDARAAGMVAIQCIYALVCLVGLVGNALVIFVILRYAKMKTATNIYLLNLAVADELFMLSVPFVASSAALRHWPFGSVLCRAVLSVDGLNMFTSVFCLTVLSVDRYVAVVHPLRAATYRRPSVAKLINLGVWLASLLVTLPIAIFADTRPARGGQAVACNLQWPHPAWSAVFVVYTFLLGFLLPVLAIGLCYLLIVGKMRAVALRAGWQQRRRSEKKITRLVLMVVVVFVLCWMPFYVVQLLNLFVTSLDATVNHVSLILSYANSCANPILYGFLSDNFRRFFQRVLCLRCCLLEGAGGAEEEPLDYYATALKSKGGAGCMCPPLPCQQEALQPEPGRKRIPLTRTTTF
Sequence of Somatostatin receptor type 1 (P30872 whole entry): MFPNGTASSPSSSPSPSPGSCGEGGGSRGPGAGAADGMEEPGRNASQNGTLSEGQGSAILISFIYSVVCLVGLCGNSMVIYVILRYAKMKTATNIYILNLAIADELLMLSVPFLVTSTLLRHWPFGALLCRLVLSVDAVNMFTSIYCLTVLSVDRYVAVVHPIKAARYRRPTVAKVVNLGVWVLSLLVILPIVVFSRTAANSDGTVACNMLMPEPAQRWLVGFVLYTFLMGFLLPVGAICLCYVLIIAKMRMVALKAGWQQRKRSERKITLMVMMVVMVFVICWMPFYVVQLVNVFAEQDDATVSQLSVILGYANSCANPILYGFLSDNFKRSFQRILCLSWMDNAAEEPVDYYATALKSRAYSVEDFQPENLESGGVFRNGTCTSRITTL

IC50 [1]: > 10000 nM | IC50 [2]: 880 nM | IC50 [3]: > 1000 nM | IC50 [4]: 393 nM
SMILES: C[C@@H](O)[C@@H]1NC(=O)[C@H](CCCCN)NC(=O)[C@@H](Cc2c[nH]c3ccccc23)NC(=O)[C@H](Cc2ccc(O)cc2)NC(=O)[C@@H](NC(=O)[C@@H](Cc2ccccc2)NC(=O)CN2CCN(CC(=O)O)CCN(CC(=O)O)CCN(CC(=O)O)CC2)CSSC[C@@H](C(=O)N[C@H](CO)[C@@H](C)O)NC1=O [EDOTREOTIDE]

Source: ChEMBL document CHEMBL1143592, “N-terminal sugar conjugation and C-terminal Thr-for-Thr(ol) exchange in radioiodinated Tyr3-octreotide: effect on cellular ligand trafficking in vitro and tumor accumulation in vivo” (J Med Chem, 2005)
